Assay results of several laboratories.
Target: Mitogen-activated protein kinase kinase kinase 10 (MAP3K10, Homo sapiens, UniProt Q02779)

Compound | assay | setting | quantity | result
Cn1cc(-c2cc(F)cc(N3CCn4c(cc5c4CCCC5)C3=O)c2CO)cc(Nc2ccc(N3CCN(C4COC4)CC3)cn2)c1=O | enzyme activity, inhibitor | 0.1 µM | inhibition | -7%
CC(C)(C)c1cc(C=C(C#N)C#N)cc(Br)c1O | enzyme activity, inhibitor | 0.5 µM | remaining activity | 100%
Cn1cncc1[C@@](O)(COc1ccc(C#N)cc1-c1ccc(OC(F)(F)F)cc1)c1ccc(C#N)cc1 | cell-free assay, competition with immobilised ligand | 1 µM | remaining binding | 98%
Cn1cc(-c2cccc(N3CCc4c(sc5c4CC(C)(C)C5)C3=O)c2CO)cc(Nc2ccncn2)c1=O | enzyme activity, inhibitor | 1 µM | inhibition | -5%
Nc1ncc(-c2nc(N3CCOCC3)nc(N3CCOCC3)n2)c(C(F)F)n1 | binding, competition with immobilised ligand | 10 µM | remaining binding | 53%
COc1ncccc1-c1cnn2ccc(N3CCN(C(=O)OC(C)C)CC3)nc12 | binding, competition with immobilised ligand | 1 µM | remaining binding | 96%
Cc1nn(C)cc1-c1nc2c(N3CCN(Cc4ccc(Cl)cc4)CC3)c(Cl)cnc2[nH]1 | binding, competition with immobilised ligand | 1 µM | remaining binding | 5.4%
O=c1[nH]c2ccccc2n1C1CCN(Cc2ccc(-c3[nH]c4cc5ncnc5cc4nc3-c3ccccc3)cc2)CC1 | cell-free assay | 0.5 µM | remaining signal | 102%
N#CC1(c2ccccn2)CCN(Cc2cc(C(=O)O)c(=O)n3ccccc23)CC1 | cell-free assay, competition with immobilised ligand | 1 µM | remaining binding | 97%
